# Active and inactive are the calls of the source. The rule behind the calls is not given here.
# Legend:
# Solanum lycopersicum [1] = test: Phytotoxicity against Solanum lycopersicum (tomato) assessed as growth inhibition of root length measured 5 days post treatment; format: functional, organism-based
# Method in brief: (§1)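 Lettuce or tomato seeds were grown for 5 days on one filter-paper sheet in 90 mm dishes. The medium was aqueous 10^-2 M MES adjusted to pH 6.0 with NaOH. Compounds were taken from DMSO stocks and diluted into buffer (5 μL DMSO/mL), giving final levels of 1, 0.5, 0.1, 0.05 and 0.01 mM. Root length was acquired automatically. EC50 came from a constant-slope sigmoidal dose-response fit versus log concentration.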
# Allium cepa [2] = test: Phytotoxicity against Allium cepa (onion) assessed as growth inhibition of root length measured 7 days post treatment; format: functional, organism-based; conditions: for IC50: 168 h
# Method in brief: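 Onion seeds germinated in 90 mm Petri dishes on one filter-paper sheet, in aqueous 10^-2 M MES buffer brought to pH 6.0 with NaOH. Compounds were dissolved in DMSO and diluted into buffer (5 μL DMSO/mL) to test concentrations of 1, 0.5, 0.1, 0.05 and 0.01 mM. Root length was recorded after 7 days by automated image acquisition. EC50 was derived from a constant-slope sigmoidal fit on a log concentration scale.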
# Lactuca sativa [3] = test: Phytotoxicity against Lactuca sativa (lettuce) assessed as growth inhibition of root length measured 5 days post treatment; format: functional, organism-based; method in brief: as §1
# Lepidium sativum [4] = test: Phytotoxicity against Lepidium sativum assessed as growth inhibition of root length measured 4 days post treatment; format: functional, organism-based; conditions: for IC50: 96 h
# Method in brief: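 Cress bioassay run over 4 days in 90 mm Petri dishes with one filter-paper sheet. Seeds were in aqueous 10^-2 M MES buffer at pH 6.0, set with 1 M NaOH. DMSO stocks were diluted into buffer at 5 μL/mL to final concentrations of 1, 0.5, 0.1, 0.05 and 0.01 mM. Root length was recorded by an automated system. Values were fitted to a constant-slope sigmoidal curve against log concentration to obtain EC50.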
# Lepidium sativum [5] = test: Phytotoxicity against Lepidium sativum assessed as growth inhibition of root length at < 1 uM measured 4 days post treatment; format: functional, organism-based
# Allium cepa [6] = test: Phytotoxicity against Allium cepa (onion) assessed as growth inhibition of root length at 1 uM measured 7 days post treatment; format: functional; conditions: 168 h, read-out: GI
# Lactuca sativa [7] = test: Phytotoxicity against Lactuca sativa (lettuce) assessed as growth inhibition of root length at 5 uM measured 5 days post treatment; format: functional; conditions: 120 h, read-out: GI
# Method in brief: (§2)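 Seeds germinated in Petri dishes on one filter-paper sheet, in aqueous solution buffered with 10^-2 M MES and brought to pH 6.0 with NaOH. Compounds were dissolved in DMSO, then diluted into buffer (5 μL DMSO/mL). Root length was recorded by automated image acquisition with statistical analysis.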
# Allium cepa [8] = test: Phytotoxicity against Allium cepa (onion) assessed as growth inhibition of root length at 1 to 5 uM measured 7 days post treatment; format: functional, organism-based; method in brief: as §2
# Solanum lycopersicum [9] = test: Phytotoxicity against Solanum lycopersicum (tomato) assessed as growth inhibition of root length at 1 to 5 uM measured 5 days post treatment; format: functional, organism-based; method in brief: as §2
# Lactuca sativa [10] = test: Phytotoxicity against Lactuca sativa (lettuce) assessed as growth inhibition of root length at 1 to 5 uM measured 5 days post treatment; format: functional, organism-based; method in brief: as §2
# Solanum lycopersicum [11] = test: Phytotoxicity against Solanum lycopersicum (tomato) assessed as growth inhibition of root length at 1 uM measured 5 days post treatment; format: functional; conditions: 120 h, read-out: GI; method in brief: as §2
SMILES,growth inhibition (GI) (Solanum lycopersicum [1]),growth inhibition (GI) (Allium cepa [2]),growth inhibition (GI) (Lactuca sativa [3]),growth inhibition (GI) (Lepidium sativum [4]),growth inhibition (GI) (Lepidium sativum [5]),IC50 (Solanum lycopersicum [1]; 120 h) [nM],IC50 (Allium cepa [2]) [nM],inhibition of growth at 1 µM (Allium cepa [6]) [%],IC50 (Lepidium sativum [4]) [nM],inhibition of growth at 5 µM (Lactuca sativa [7]) [%],growth inhibition (GI) (Allium cepa [8]),growth inhibition (GI) (Solanum lycopersicum [9]),growth inhibition (GI) (Lactuca sativa [10]),inhibition of growth at 1 µM (Solanum lycopersicum [11]) [%]
CCC(=O)ON1C(=O)COc2c(Cl)cccc21,Active,Active,Active,Active,,,,,,,,,,
CCC(=O)ON1C(=O)COc2ccc(F)cc21,Active,Active,Active,Active,Active,,,,,,,,,
CCC1Oc2c(Cl)cccc2N(O)C1=O (stereo not drawn),Active,Active,Active,Active,,,,,,,,,,
CCCC1Oc2c(Cl)cccc2N(O)C1=O (stereo not drawn),Active,Active,Active,Active,,,,,,,,,,
CCCC1Oc2ccc(Cl)cc2N(O)C1=O (stereo not drawn),Active,Active,Active,Active,,,,,,,,,,
CCCCC(=O)ON1C(=O)COc2ccc(F)cc21,Active,Active,Active,Active,,,,,,,,,,
O=C1C(c2ccccc2)Oc2c(Cl)cccc2N1O (stereo not drawn),Active,Active,Active,Active,,,,,,,,,,
O=C1C(c2ccccc2)Oc2ccc(Cl)cc2N1O (stereo not drawn),Active,Active,Active,Active,,,,,,,,,,
O=C1C(c2ccccc2)Oc2ccc(F)cc2N1O (stereo not drawn),Active,Active,Active,Active,,,,,,,,,,
CCC1Oc2ccc(Cl)cc2N(O)C1=O [6-Cl-2-Et-D-DIBOA],Active,Active,Active,Active,Active,2300,1600,60,400,,,,,
CCCON1C(=O)COc2ccc(Cl)cc21 [6-Cl-4-Pr-D-DIBOA],Active,Active,Active,Active,,,200,50,60,50,Active,Active,Active,50
CCCCC(=O)ON1C(=O)COc2ccc(Cl)cc21 [6-Cl-4-Val-D-DIBOA],Active,Active,Active,Active,Active,,200,90,60,50,Active,Active,Active,50
CCC1Oc2ccc(F)cc2N(O)C1=O [6-F-2-Et-D-DIBOA],Active,Active,Active,Active,,,1300,50,1000,,,,,
